Data from ChEMBL document CHEMBL1138266, “Design, synthesis, and biological evaluation of a 1alpha,25-dihydroxy-19-norvitamin D3 analogue with a frozen A-ring conformation” (J Med Chem, 2007).
Activity calls are given as the source filed them. The calls are words filed in the database; no cut-off is given here.

Columns and labels:
Vitamin D3 receptor [1] = target: T1, Vitamin D3 receptor (Rattus norvegicus, UniProt P13053); assay: Displacement of 1-alpha,25-dihydroxyvitamin from rat recombinant VDR
T1 sequence (P13053 whole entry): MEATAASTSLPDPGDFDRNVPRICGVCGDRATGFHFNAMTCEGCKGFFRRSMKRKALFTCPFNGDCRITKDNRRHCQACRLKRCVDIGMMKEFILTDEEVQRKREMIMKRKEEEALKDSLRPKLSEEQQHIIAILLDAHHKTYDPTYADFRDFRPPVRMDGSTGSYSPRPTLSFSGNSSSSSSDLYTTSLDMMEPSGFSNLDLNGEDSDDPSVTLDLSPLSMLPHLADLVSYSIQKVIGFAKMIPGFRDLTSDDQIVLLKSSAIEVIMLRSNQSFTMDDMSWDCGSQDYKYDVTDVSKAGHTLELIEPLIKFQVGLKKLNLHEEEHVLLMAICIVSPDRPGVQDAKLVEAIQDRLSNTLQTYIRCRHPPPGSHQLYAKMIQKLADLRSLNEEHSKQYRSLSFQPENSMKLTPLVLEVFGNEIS
Summary of the method: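 Competitive binding against radiolabeled 1α,25-(OH)2D3 at 1 nM. Run in duplicate on two separate occasions.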

Vitamin D3 receptor [2] = target: T1, Vitamin D3 receptor; assay: (§1) Activity at VDR in rat osteosarcoma cells assessed as 24-hydroxylase transcription by reporter gene assay; assay type: cell-based
Summary of the method: (§2)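 Rat osteosarcoma cells stably carrying a 24-hydroxylase gene reporter plasmid, read as luciferase activity.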

HL-60 [3] = assay: Induction of differention of human HL60 cells into monocytes by NBT reduction assay; assay type: functional, cell-based
HL-60 [4] = assay: Ratio of ED50 for drug to 1-alpha,25-dihydroxyvitamin for HL60 cells differentiation by NBT reduction assay; assay type: functional, Homo sapiens
Summary of the method: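 Human HL-60 promyelocytes induced toward monocytic differentiation; maturation scored as percentage of cells reducing nitro blue tetrazolium. […] Experiment repeated in duplicate two times.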

Mus musculus [5] = assay: Increase in serum calcium in vitamin D deficient CD1 mouse at 181.5 […], ip after 24 hrs; assay type: functional, organism-based
Summary of the method: (§3)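 Female CD-1 mice, 6 weeks old on arrival, were fed a purified vitamin D-deficient diet for 17 weeks (n=3/group). They got a single intraperitoneal injection in 95:5 propylene glycol/ethanol vehicle. Blood was drawn predose and at multiple later times. Serum was diluted in 0.1% lanthanum chloride and calcium read by atomic absorption, reported as change from baseline.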

Mus musculus [6] = assay: Increase in serum calcium in vitamin D deficient CD1 mouse at 5.4 […], ip after 24 hrs; assay type: functional, organism-based; summary of the method: as §3
Mus musculus [7] = assay: Increase in serum calcium in vitamin D sufficient CD1 mouse at 150 ug/kg, ip; assay type: functional, organism-based
Summary of the method: (§4)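 Female CD-1 mice, 6-7 weeks old, were group-housed on a purified diet with 0.47% calcium and acclimated 5-7 days. Each got a single dose (n=5-6/group). Serum calcium was measured by atomic absorption after 0.1% lanthanum chloride dilution. Analysis was one-way ANOVA with pairwise comparisons.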

Mus musculus [8] = assay: Increase in serum calcium in vitamin D sufficient CD1 mouse at 33.3 ug/kg, ip; assay type: functional, organism-based; summary of the method: as §4
Mus musculus [9] = assay: Increase in serum calcium in vitamin D sufficient CD1 mouse at 50 ug/kg, ip; assay type: functional, organism-based; summary of the method: as §4
[10] = target: T2, Vitamin D3 receptor (Rattus norvegicus) (UniProt P13053); assay: as §1; assay type: cell-based; summary of the method: as §2
T2 sequence (whole entry): T1 sequence (P13053 whole entry)

Mus musculus [11] = assay: Increase in serum calcium in vitamin D sufficient CD1 mouse at 33.3 ug/kg, po; assay type: functional, organism-based; summary of the method: as §4
Mus musculus [12] = assay: Increase in serum calcium in vitamin D sufficient CD1 mouse at 150 ug/kg, po; assay type: functional, organism-based; summary of the method: as §4

`C[C@H](CCCC(C)(C)O)C1CC[C@H]2/C(=C/C=C3/C[C@@H](O)C4=CCCO[C@@H]4C3)CCC[C@]12C` (some centres not stated) showed a Ki (Vitamin D3 receptor [1]) of 30 nM, an EC50 (Vitamin D3 receptor [2]) of 100 nM and an EC50 (HL-60 [3]) of 100 nM. For the same molecule, the “Ratio ED50” value (HL-60 [4]) was >100.
`C=C1/C(=C\C=C2/CCC[C@]3(C)[C@@H]([C@H](C)CCCC(C)(C)O)CC[C@@H]23)C[C@@H](O)C[C@@H]1O` was tested, and the Activity (Mus musculus [5]) was “Active” and the Activity (Mus musculus [6]) was “Active”.
For `C[C@H](CCCC(C)(C)O)C1CC[C@H]2/C(=C/C=C3\C[C@@H](O)C4=CCCO[C@@H]4C3)CCC[C@]12C` (some centres not stated), the Ki (Vitamin D3 receptor [1]) was 10000 nM, the Activity (Mus musculus [7]) was “Active” and the Activity (Mus musculus [5]) was “Active”. The Activity (Mus musculus [8]) was “Active”, the Activity (Mus musculus [9]) was “Active” and the Activity (Mus musculus [6]) was “Active”. For the same molecule, the Activity [10] was “inactive”, the EC50 (HL-60 [3]) was 1000 nM and the “Ratio ED50” value (HL-60 [4]) was >1000. The Activity (Mus musculus [11]) was “Active” and the Activity (Mus musculus [12]) was “Active”.
